Experimental findings from publication PMC11097374 (ACS Omega, 2024) are described below.

SMILES strings stand for the structures.

The subject of one data set is MDA-MB 231 cells. Description: MTT assay against human breast cancer cell line MDA-MB 231. In kind it is cell-based. Particulars: for IC50: Homo sapiens, MDA-MB-231, 72 h, read-out: MDA-MB 231 IC50; for MDA-MB 231 SI (selectivity index): over Wi-38 normal cells. The gist of the method:
(§1)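 Cytotoxicity by MTT, run side by side on MCF-7 and MDA-MB231 breast cancer cells and Wi-38 normal human fibroblasts, with doxorubicin as reference. IC50 was determined for each line, and IC100 also on Wi-38. Selectivity indices express selectivity toward each breast cancer line over the normal Wi-38 cells.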
(In general: Formazan colour is commonly taken as a measure of viable cells.)

Data set [1] relates to Wi-38 normal human lung fibroblast cells. Description: MTT assay against normal human cell line. Particulars: for IC50: Homo sapiens, WI-38, 72 h, read-out: Wi-38 IC50; for Wi-38 IC100: MTT, 72 h, SI calls it EC100, dose at 100% cell viability, mean ± SEM. In kind it is cell-based. The method, boiled down: as §1
For another data set, the system named is MCF-7 cells. The data set is described as follows: MTT assay against human breast cancer cell line MCF-7. In kind it is cell-based. As to conditions: for IC50: Homo sapiens, MCF7, 72 h, read-out: MCF-7 IC50; for MCF-7 SI (selectivity index): over Wi-38 normal cells; for cytotoxicity compared to doxorubicin: MTT, cell line not given, fits MCF-7 IC50 values; for fold reduction of potency and selectivity relative to 18: MCF-7, bromo replaced by chloro or nitro. The gist of the method:
as §1

The subject of a further data set is calf thymus DNA (ctDNA). Description: DNA damage by terbium. In kind it is biochemical. As to conditions: 24 h incubation, Tb fluorescence 545 nm.

`CC(=O)Nc1c(N)nc(S)[nH]c1=O` [Compound 3, N-(4-amino-2-mercapto-6-oxo-1,6-dihydropyrimidin-5-yl)acetamide]: in the data set on MDA-MB 231 cells, the IC50 was found to be 1440 ± 255 nM and the “MDA-MB 231 SI (selectivity index)” value came out at 0.930. Besides, in data set [1], the concentration for half-maximal inhibition (IC50) worked out at 1340 ± 72 nM and the “Wi-38 IC100” value was found to be 0.103 ± 0.045 µM. In the data set on MCF-7 cells, the concentration for half-maximal inhibition (IC50) is 832 ± 48 nM and the “MCF-7 SI (selectivity index)” value turned out to be 1.615.
On to `CCOC(=O)CSc1nc(N)c(NC(C)=O)c(=O)[nH]1` [Compound 4, Ethyl 2-((5-Acetamido-4-amino-6-Oxo-1,6-dihydropyrimidin-2-yl)thio)acetate], for which, in the data set with MDA-MB 231 cells, the IC50 was found to be 840 ± 50 nM and the “MDA-MB 231 SI (selectivity index)” value worked out at 1.014. In data set [1], the IC50 came to 852 ± 11 nM and the “Wi-38 IC100” value stood at 0.352 ± 0.012 µM. Moreover, in the data set on MCF-7 cells, the IC50 was found to be 266 ± 15 nM and the “MCF-7 SI (selectivity index)” value was 3.203.
Turning to `CC(=O)Nc1c(N)nc(SCC(=O)N/N=C/c2ccc(Cl)cc2)[nH]c1=O` [Compound 6, (E)-N-(4-amino-2-((2-(2-(4-chlorobenzylidene)hydrazinyl)-2-oxoethyl)thio)-6-oxo-1,6-dihydropyrimidin-5-yl)acetamide], in the data set on MDA-MB 231 cells, the IC50 was 681 ± 29 nM and the “MDA-MB 231 SI (selectivity index)” value is 1.016. In addition, in data set [1], the IC50 came to 692 ± 64 nM and the “Wi-38 IC100” value turned out to be 0.037 ± 0.007 µM. In the data set with MCF-7 cells, the IC50 came to 445 ± 15 nM and the “MCF-7 SI (selectivity index)” value turned out to be 1.555.
As for `CC(=O)Nc1c(N)nc(SCC(=O)N/N=C/c2ccc(Br)cc2)[nH]c1=O` [Compound 7, (E)-N-(4-amino-2-((2-(2-(4-bromobenzylidene)hydrazinyl)-2-oxoethyl)thio)-6-oxo-1,6-dihydropyrimidin-5-yl)acetamide], in the data set with MDA-MB 231 cells, the 50% inhibitory concentration (IC50) worked out at 616 ± 20 nM and the “MDA-MB 231 SI (selectivity index)” value is 0.662. In data set [1], the IC50 is 408 ± 81 nM and the “Wi-38 IC100” value stood at 0.232 ± 0.003 µM. In the data set with MCF-7 cells, the IC50 is 167 ± 40 nM and the “cytotoxicity compared to doxorubicin” value is “surpassed doxorubicin”.
For the compound `CC(=O)Nc1c(N)nc(SCC(=O)N/N=C/c2ccc([N+](=O)[O-])cc2)[nH]c1=O` [Compound 8, (E)-N-(4-amino-2-((2-(2-(4-nitrobenzylidene)hydrazinyl)-2-oxoethyl)thio)-6-oxo-1,6-dihydropyrimidin-5-yl)acetamide], in the data set with MDA-MB 231 cells, the IC50 stood at 583 ± 20 nM and the “MDA-MB 231 SI (selectivity index)” value stood at 1.222. Also, in the data set on calf thymus DNA (ctDNA), the “LOD (minimum concentration inducing detectable DNA damage)” value turned out to be 30.03 nM and the LOQ was 100.12 nM. Moreover, in data set [1], the 50% inhibitory concentration (IC50) was 713 ± 44 nM and the “Wi-38 IC100” value is 0.491 ± 0.084 µM. In addition, in the data set with MCF-7 cells, the 50% inhibitory concentration (IC50) turned out to be 146 ± 11 nM, the “cytotoxicity compared to doxorubicin” value is “surpassed doxorubicin” and the “MCF-7 SI (selectivity index)” value is given as 4.883.
For `COc1ccc(/C=N/NC(=O)CSc2nc(N)c(NC(C)=O)c(=O)[nH]2)cc1` [Compound 9, (E)-N-(4-amino-2-((2-(2-(4-methoxybenzylidene)hydrazinyl)-2-oxoethyl)thio)-6-oxo-1,6-dihydropyrimidin-5-yl)acetamide], in the data set with MDA-MB 231 cells, the concentration for half-maximal inhibition (IC50) was determined as 683 ± 1 nM and the “MDA-MB 231 SI (selectivity index)” value was 1.531. Moreover, in data set [1], the IC50 was 1050 ± 25 nM and the “Wi-38 IC100” value came out at 0.424 ± 0.020 µM. In the data set with MCF-7 cells, the half-maximal inhibitory concentration (IC50) came out at 217 ± 16 nM and the “MCF-7 SI (selectivity index)” value is recorded as 4.820.
`CC(=O)Nc1c(N)nc(SCC(=O)N/N=C/c2ccccc2O)[nH]c1=O` [Compound 10, (E)-N-(4-amino-2-((2-(2-(2-hydroxybenzylidene)hydrazinyl)-2-oxoethyl)thio)-6-oxo-1,6-dihydropyrimidin-5-yl)acetamide]: in the data set on MDA-MB 231 cells, the concentration for half-maximal inhibition (IC50) stood at 590 ± 49 nM and the “MDA-MB 231 SI (selectivity index)” value is 0.849. In data set [1], the half-inhibitory concentration (IC50) turned out to be 501 ± 49 nM and the “Wi-38 IC100” value is 0.241 ± 0.037 µM. For the same compound, in the data set with MCF-7 cells, the half-maximal inhibitory concentration (IC50) amounted to 102 ± 1 nM, the “cytotoxicity compared to doxorubicin” value is “surpassed doxorubicin” and the “MCF-7 SI (selectivity index)” value is given as 4.911.
Turning to `Cc1cc(=O)n2c(C)n[nH]c2n1` [Compound 14, 3,7-Dimethyl-1,2,4-triazolo[4,3-a]pyrimidin-5(1H)-one], in the data set with MDA-MB 231 cells, the 50% inhibitory concentration (IC50) worked out at 1260 ± 52 nM and the “MDA-MB 231 SI (selectivity index)” value is 1.200. Moreover, in data set [1], the IC50 was 1510 ± 41 nM and the “Wi-38 IC100” value came to 0.206 ± 0.014 µM. Besides, in the data set on MCF-7 cells, the IC50 is 292 ± 10 nM and the “MCF-7 SI (selectivity index)” value was 5.157.
Take `COC(=O)Cn1nc(C)n2c(=O)cc(C)nc12` [Compound 15, Methyl 2-(3,7-dimethyl-5-oxo-1,2,4-triazolo[4,3-a]pyrimidin-1(5H)-yl)acetate]: in the data set with MDA-MB 231 cells, the IC50 came out at 1280 ± 56 nM and the “MDA-MB 231 SI (selectivity index)” value is given as 0.912. For the same compound, in data set [1], the 50% inhibitory concentration (IC50) came out at 1170 ± 22 nM and the “Wi-38 IC100” value turned out to be 0.237 ± 0.017 µM. In addition, in the data set on MCF-7 cells, the 50% inhibitory concentration (IC50) came out at 617 ± 29 nM and the “MCF-7 SI (selectivity index)” value turned out to be 1.894.
`Cc1cc(=O)n2c(C)nn(CC(=O)NN)c2n1` [Compound 16, 2-(3,7-Dimethyl-5-oxo-1,2,4-triazolo[4,3-a]pyrimidin-1(5H)-yl)acetohydrazide]: in the data set on MDA-MB 231 cells, the IC50 amounted to 1128 ± 2 nM and the “MDA-MB 231 SI (selectivity index)” value was 0.867. Further, in data set [1], the 50% inhibitory concentration (IC50) was 978 ± 13 nM and the “Wi-38 IC100” value came out at 0.115 ± 0.033 µM. In the data set on MCF-7 cells, the IC50 turned out to be 544 ± 8 nM and the “MCF-7 SI (selectivity index)” value is listed as 1.797.
Regarding `Cc1cc(=O)n2c(C)nn(CC(=O)N/N=C/c3ccc(Cl)cc3)c2n1` [Compound 17, (E)-N′-(4-chlorobenzylidene)-2-(3,7-dimethyl-5-oxo-1,2,4-triazolo[4,3-a]pyrimidin-1(5H)-yl)acetohydrazide], in the data set with MDA-MB 231 cells, the 50% inhibitory concentration (IC50) was found to be 632 ± 29 nM and the “MDA-MB 231 SI (selectivity index)” value amounted to 0.938. In data set [1], the IC50 came out at 593 ± 24 nM and the “Wi-38 IC100” value came to 0.124 ± 0.034 µM. Moreover, in the data set with MCF-7 cells, the 50% inhibitory concentration (IC50) came out at 403 ± 62 nM; the “fold reduction of potency and selectivity relative to 18” value amounted to 5 fold; the “MCF-7 SI (selectivity index)” value was 1.471.
With `Cc1cc(=O)n2c(C)nn(CC(=O)N/N=C/c3ccc(Br)cc3)c2n1` [Compound 18, (E)-N′-(4-bromobenzylidene)-2-(3,7-dimethyl-5-oxo-1,2,4-triazolo[4,3-a]pyrimidin-1(5H)-yl)acetohydrazide], in the data set with MDA-MB 231 cells, the IC50 came to 559 ± 29 nM and the “MDA-MB 231 SI (selectivity index)” value was determined as 1.060. Moreover, in data set [1], the IC50 stood at 593 ± 5 nM and the “Wi-38 IC100” value is 0.111 ± 0.005 µM. Besides, in the data set on MCF-7 cells, the half-inhibitory concentration (IC50) turned out to be 42 ± 9 nM, the “cytotoxicity compared to doxorubicin” value was “surpassed doxorubicin” and the “MCF-7 SI (selectivity index)” value is 14.119.
With `Cc1cc(=O)n2c(C)nn(CC(=O)N/N=C/c3ccc([N+](=O)[O-])cc3)c2n1` [Compound 19, (E)-N′-(4-nitrobenzylidene)-2-(3,7-dimethyl-5-oxo-1,2,4-triazolo[4,3-a]pyrimidin-1(5H)-yl)acetohydrazide], in the data set on MDA-MB 231 cells, the IC50 amounted to 820 ± 90 nM and the “MDA-MB 231 SI (selectivity index)” value amounted to 0.746. Further, in data set [1], the IC50 is 612 ± 34 nM and the “Wi-38 IC100” value was determined as 0.329 ± 0.031 µM. Moreover, in the data set on MCF-7 cells, the half-inhibitory concentration (IC50) is 201 ± 39 nM; the “fold reduction of potency and selectivity relative to 18” value was 10 fold; the “MCF-7 SI (selectivity index)” value turned out to be 3.044.
With `COc1ccc(/C=N/NC(=O)Cn2nc(C)n3c(=O)cc(C)nc23)cc1` [Compound 20, (E)-N′-(4-methoxybenzylidene)-2-(3,7-dimethyl-5-oxo-1,2,4-triazolo[4,3-a]pyrimidin-1(5H)-yl)acetohydrazide], in the data set with MDA-MB 231 cells, the half-maximal inhibitory concentration (IC50) is 856 ± 19 nM and the “MDA-MB 231 SI (selectivity index)” value is on record as 0.844. For the same compound, in data set [1], the half-maximal inhibitory concentration (IC50) was determined as 723 ± 20 nM and the “Wi-38 IC100” value is 0.280 ± 0.037 µM. Further, the IC50 in the data set on MCF-7 cells turned out to be 334 ± 20 nM.
For `Cc1cc(=O)n2c(C)nn(CC(=O)N/N=C/c3ccccc3O)c2n1` [Compound 21, (E)-N′-(2-hydroxybenzylidene)-2-(3,7-dimethyl-5-oxo-1,2,4-triazolo[4,3-a]pyrimidin-1(5H)-yl)acetohydrazide], in the data set with MDA-MB 231 cells, the IC50 was found to be 697 ± 24 nM and the “MDA-MB 231 SI (selectivity index)” value is recorded as 0.743. In addition, in data set [1], the 50% inhibitory concentration (IC50) was 518 ± 8 nM and the “Wi-38 IC100” value stood at 0.269 ± 0.026 µM. In the data set on MCF-7 cells, the IC50 was found to be 52 ± 10 nM, the “cytotoxicity compared to doxorubicin” value is “surpassed doxorubicin” and the “MCF-7 SI (selectivity index)” value was 9.961.
As for `COc1cccc2c1C(=O)c1c(O)c3c(c(O)c1C2=O)C[C@@](O)(C(=O)CO)C[C@@H]3O[C@H]1C[C@H](N)[C@H](O)[C@H](C)O1` [DOX., doxorubicin, reference compound], in the data set on MDA-MB 231 cells, the IC50 worked out at 487 ± 18 nM and the “MDA-MB 231 SI (selectivity index)” value is 0.661. Moreover, in the data set with calf thymus DNA (ctDNA), the “LOD (minimum concentration inducing detectable DNA damage)” value amounted to 0.76 nM and the LOQ came out at 2.56 nM. For the same compound, in data set [1], the IC50 was determined as 322 ± 25 nM and the “Wi-38 IC100” value turned out to be 0.119 ± 0.005 µM. Besides, in the data set on MCF-7 cells, the half-inhibitory concentration (IC50) is 198 ± 11 nM and the “MCF-7 SI (selectivity index)” value came out at 1.626.

Usually IC50 stands for the concentration at which inhibition is half-maximal.
